The text below walks through data of ChEMBL document CHEMBL1123945, “Dimethylsulfonium and thiolanium analogues of the muscarinic agent oxotremorine” (J Med Chem, 1988).

Data set [1] can be described thus: In vitro nicotinic activity was measured on frog rectus abdominis. The data set is classed as functional, tissue-based, Rectus abdominis muscle. The gist of the method:
(§1)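 Frog rectus abdominis in aerated Clark-Ringer solution pH 7.4 at 22 °C. Noncumulative concentration–response curves, 5 min exposure per concentration. Isotonic contractions recorded.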

Data set [2] concerns the target Muscarinic acetylcholine receptor. As to the kind of experiment: Binding affinity to Muscarinic acetylcholine receptor in rat cerebral cortex. The data set is classed as tissue-based.
Data set [3] has as its system Mus musculus. As to the kind of experiment: Sialalogic activity was measured in mice after intravenous administration. The format is functional. A digest of the protocol: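 Male Swiss-Webster mice (24–30 g). Drugs in 0.9% NaCl given iv in the tail. Salivation was scored by blotting the mouth onto absorbent tissue during the first 10 min. ED50 by the up-and-down method, six or more animals per determination.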

Data set [4] in a line: (§2) Acute toxicity was measured in mice. The format is organism-based. The note with it: mouse, in vivo. The gist of the method: (§3)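 Male Swiss-Webster mice, 24-30 g. Drug dissolved in 0.9% NaCl, given iv in the tail. LD50 estimated by the up-and-down method, using six or more animals per determination. Mortality counted at 1 h.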
Data set [5] deals with T1, Muscarinic acetylcholine receptor (Rattus norvegicus) (UniProt P08482+P08483+P08485+P08911+P10980). As to the kind of experiment: Percentage of high affinity sites was determined in rat cerebral cortex. The format is tissue-based.
In data set [6] the target is T1, Muscarinic acetylcholine receptor (Rattus norvegicus). The experiment in a line: Low affinity dissociation constant to Muscarinic acetylcholine receptor in rat cerebral cortex. The data set is classed as tissue-based.
The target is the same in data set [7]. As to the kind of experiment: High affinity dissociation constant to Muscarinic acetylcholine receptor in rat cerebral cortex. The format is tissue-based.
The species named for data set [8] is Cavia porcellus. The experiment in a line: In vitro muscarinic activity was measured on isolated guinea pig ileum. The data set is classed as functional. A digest of the protocol: (§4)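 Guinea pig ileum segments in Tyrode solution pH 7.4, 37 °C, with 0.3 mM hexamethonium. Isotonic contractions at 1 g tension. Cumulative concentration–response curves, concentration raised stepwise by a factor of 2.15. Means ± SE over tissues.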

For data set [9], the species on record is Cavia porcellus. The experiment in a line: Dissociation constant of the drug-receptor complex was measured in guinea pig ileum. The format is functional.
Data set [10] is filed under the species Cavia porcellus. The experiment in a line: Dissociation constant of the drug-receptor complex was measured in guinea pig urinary bladder. The format is functional.
For data set [11], the species on record is Cavia porcellus. The experiment in a line: Relative efficacy of compound was determined in guinea pig iluem. The format is functional.
A short description of data set [12]: Equipotent molar ratio measured on frog rectus abdominis. The data set is classed as functional, Rectus abdominis muscle. A digest of the protocol: as §1
Data set [13] in a line: The equipotent molar ratio (EPMR) relative to oxotremorine on isolated guinea pig. The data set is classed as functional. The conditions noted are these: in the assay text read “relative to carbachol” for “relative to oxotremorine”. The gist of the method: as §4
The species named for data set [14] is Cavia porcellus. The experiment in a line: In vitro muscarinic activity was measured on isolated guinea pig urinary bladder. The data set is classed as functional. The gist of the method:
(§5)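 Guinea pig urinary bladder strips in Tyrode solution pH 7.4, 37 °C, containing 0.3 mM hexamethonium. Isotonic recording at 1 g tension. Cumulative concentration–response curves, concentration raised stepwise by a factor of 3.16.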

A short description of data set [15]: The equipotent molar ratio (EPMR) relative to oxotremorine on isolated guinea urinary bladder. The note with it: in the assay text read “relative to carbachol” for “relative to oxotremorine”. The data set is classed as functional. The gist of the method:
as §5

Data set [16] is filed under the species Cavia porcellus. As to the kind of experiment: Relative efficacy of compound was determined in guinea pig urinary bladder. The data set is classed as functional.
Data set [17] in a line: as §2. The note with it: mouse, in vivo. A digest of the protocol: as §3
The nature of data set [18]: Ratio of equipotent molar ratio (EPMR) of frog rectus to EPMR of guinea pig ileum. The data set is classed as functional.
Data set [19] is described as follows: Equipotent molar ratio (EPMR) was measured on frog rectus abdominis. The data set is classed as functional, Rectus abdominis muscle. The gist of the method:
as §1

Data set [20] is filed under the species Cavia porcellus. As to the kind of experiment: Relative efficacy of compound was determined was determined in guinea pig bladder. The data set is classed as functional.

For `O=C1CCCN1CC#CC[S+]1CCCC1.[Cl-]`, the EC50 – broadly, the concentration needed to bring the measured effect to its halfway point – was determined as 5 µM in data set [1], 0.25 µM in data set [8] and 1.2 µM in [14]. Also, in data set [2], the IC50 (commonly the concentration at which inhibition is half-maximal) came out at 0.31 µM. It took a dose of 0.35 µmol/kg to reach the 50% effect level in data set [3] (ED50). Further, the LD50 (in general, the dose expected to kill half of the subjects tested) in data set [4] stood at 2.2 µmol/kg. Besides, the Binding in data set [5] is 37%. In [6], this compound gave a KL of 0.99 µM. Also, the KH in data set [7] is 0.069 µM. For the same compound, the Kd – broadly, the constant that tells how readily two partners part at equilibrium – was 1.3 µM in data set [9] and 1.1 µM in [10]. Also, the Efficacy was 0.054 in data set [11] and 0.057 in data set [16]. Besides, the Ratio is listed as 1.4 in data set [12], 2.1 in data set [13] and 2.3 in data set [15].

`C[N+](C)(C)CCOC(N)=O.[Cl-]` [CARBACHOL] showed an LD50 in [17] of 1.7 µmol/kg. This compound gave an EC50 in data set [1] of 3.8 µM. The ED50 (commonly the dose at which the effect has come halfway, by size or by number of responders) in [3] was 0.083 µmol/kg. Also, the Efficacy in data set [11] and in data set [16] was 1 throughout.

In data set [2], `C[N+](C)(C)CC#CCN1CCCC1=O.[I-]` [OXOTREMORINE METHIODIDE] displayed a 50% inhibitory concentration (IC50) of 1.2 µM. Moreover, the ED50 in data set [3] was 0.058 µmol/kg. The 50% lethal dose (LD50) in [4] came to 1 µmol/kg. The Binding in [5] was determined as 31.3%. This compound also had a KL in data set [6] of 5.4 µM. The KH in [7] was determined as 0.019 µM. The EC50 is 0.023 µM in data set [8] and 0.37 µM in [14]. Also, the Kd in [9] stood at 2.9 µM; in data set [10], 4.3 µM. The Efficacy in data set [11] was determined as 0.95; in data set [16] it was 0.88. Also, the Ratio in data set [12] amounted to 2.1.

On to `O=C1CCC(=O)N1CC#CC[S+]1CCCC1.[Cl-]`, for which the EC50 in data set [1] was 66.2 µM; in data set [8], 7.9 µM. This compound also gave an IC50 in data set [2] of 3.3 µM. In data set [4], this compound displayed a 50% lethal dose (LD50) of 3.5 µmol/kg. In addition, the equilibrium dissociation constant (Kd) in [9] was 7.5 µM; in [10], 13.1 µM. Further, the Efficacy in [11] is on record as 0.0061. The Ratio in data set [12] is recorded as 18; in data set [13] it was 81.

For `C[S+](C)CC#CCN1CCCC1=O.[Cl-]`, the Ratio in [18] is 33.8; in [19] it was 8.1; in data set [13], 0.24; in data set [15], 0.32. Moreover, the half-maximal effective concentration (EC50) was 29 µM in data set [1], 0.029 µM in data set [8] and 0.2 µM in data set [14]. In [2], this compound yielded an IC50 of 0.8 µM. For the same compound, the median effective dose (ED50) in data set [3] stood at 0.024 µmol/kg. The LD50 in data set [4] was found to be 2.8 µmol/kg. Further, the Binding in data set [5] stood at 28.4%. In data set [6], this compound showed a KL of 2.2 µM. The KH in data set [7] is 0.011 µM. Moreover, the Efficacy came out at 0.48 in [20] and 0.41 in data set [11]. In addition, the results for the equilibrium dissociation constant (Kd) in data set [9] and in data set [10] were 1.5 µM and 1.3 µM, respectively.

With `C[S+](C)CC#CCN1C(=O)CCC1=O.[Cl-]`, the EC50 in data set [1] was found to be 2600 µM; in [8], 0.41 µM; in [14], 1.7 µM. In data set [2], this compound displayed a half-inhibitory concentration (IC50) of 5.4 µM. Also, the 50% effective dose (ED50) in data set [3] worked out at 0.48 µmol/kg. Also, in [4], the median lethal dose (LD50) is 70 µmol/kg. Also, the Binding in data set [5] was 27.4%. Further, the KL in data set [6] was 12.7 µM. Also, in [7], the KH is 0.19 µM. Besides, the values for the Kd in [9] and in data set [10] were 6.9 µM and 5.9 µM, respectively. For the same compound, the Efficacy is on record as 0.11 in [11] and 0.15 in [16]. The results for the Ratio in data set [12], in [13] and in data set [15] were 692, 4.1 and 3.7, respectively.
